This is a sample that favours compounds with a hit; in the whole collection about 1.3% have one here.
Mdm2 ligase inh = inhibitors of human Mdm2 E3 ubiquitin ligase; Q00987; cell-based MDM2 ubiquitination luciferase reporter, 2 h; 0 = plate control, 100 = twice control, blank-subtracted; actives 0.11% (n = 210,000); AID 1230; signal enhancement, % at 5 µM;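 active means signal enhancement of 30% or more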;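 further: luminescence tracks abundance of the self-degrading MDM2-luciferase fusion protein; higher signal means inhibition of MDM2 E3 ligase activity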
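Assay system: mammalian cells stably expressing self-ubiquitinating, self-degrading MDM2 E3–luciferase fusion. Quantity: 2000 cells in each well. Medium: DMEM culture medium. Compound dosing: single-point 5 µM. Timing: cell settling 4 h, compound treatment 2 h, both 37 °C. Technique: luciferase luminescence. Read-out basis: percent signal gain over controls, blank-subtracted. Benchmarks: plate controls and plate blanks.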
Hsp70 activator = switches on Hsp70 transcription. activation, % at 10 µM. actives 0.04% (n = 200,000). HeLa Hsp70 promoter luciferase reporter, luminescence; scaled: vehicle 0, proteasome-inhibitor control 100%;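 active means activation above the mean across all tested compounds plus 3 SD, cutoff set per campaign, cut at about 5.5% in these data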
Wee1 stabilizer = inhibitors of human Wee1 degradation. P30291. HeLa Luc-Wee1K328M stability, luciferase luminescence; 100% = proteasome inhibitor MG132 effect. reporter increase, % at 5 µM. actives 1.2% (n = 220,000). AID 1321;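 active means activation above the mean of all tested compounds plus 3 SD, set per screening run, cut at about 8.8% in these data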;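 further: cells exposed to compound for 20 h before luminescence read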
Target sequence (P30291 whole entry K328M): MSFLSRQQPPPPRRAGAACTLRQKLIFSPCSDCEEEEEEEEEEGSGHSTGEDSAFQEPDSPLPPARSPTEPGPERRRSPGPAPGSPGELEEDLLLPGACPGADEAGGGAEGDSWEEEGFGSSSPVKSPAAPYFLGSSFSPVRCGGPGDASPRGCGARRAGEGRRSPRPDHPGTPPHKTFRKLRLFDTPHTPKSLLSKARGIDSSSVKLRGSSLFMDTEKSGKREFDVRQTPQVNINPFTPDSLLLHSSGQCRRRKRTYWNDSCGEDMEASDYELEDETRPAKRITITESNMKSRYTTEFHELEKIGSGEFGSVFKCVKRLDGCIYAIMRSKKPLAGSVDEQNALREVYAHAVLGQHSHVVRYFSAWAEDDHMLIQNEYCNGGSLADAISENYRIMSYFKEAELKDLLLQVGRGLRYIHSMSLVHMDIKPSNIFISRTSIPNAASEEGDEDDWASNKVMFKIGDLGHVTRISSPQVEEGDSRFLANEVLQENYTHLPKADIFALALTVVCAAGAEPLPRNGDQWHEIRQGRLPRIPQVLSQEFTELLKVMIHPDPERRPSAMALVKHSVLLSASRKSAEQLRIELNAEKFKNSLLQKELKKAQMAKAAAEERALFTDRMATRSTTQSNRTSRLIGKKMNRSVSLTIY
Pf gametocyte = P. falciparum stage V gametocyte viability inhibition. P. falciparum stage V gametocytes, ATP luminescence, 24 h. inhibition, % at 10.9 µM. actives 0.065% (n = 150,000). AID 743093;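 active means inhibition above the mean plus 3 SD of compounds within the control limits, set per campaign, cut at about 38% in these data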
Wee1 stab conf = confirmation of human Wee1 degradation inhibitors. HeLa Luc-Wee1K328M degradation, luminescence; vehicle 0%, proteasome-blocked wells 100%. shares compounds with Wee1 stabilizer. activation, % at 5 µM. actives 4% (n = 1,100); in the data active means activation above about 8.9%
Each line names hits and unclear results; the compound was inactive in the other large screens (follow-up assays come after a bar, where shown).

NC(=O)CC(NC(=O)Cc1ccc(Cl)cc1)c1ccc(NCCOc2ccccc2)c([N+](=O)[O-])c1 (centres undefined)	none (no result: Mdm2 ligase inh, Hsp70 activator, Wee1 stabilizer)
O=C(Nc1ncc(Cc2ccccc2)s1)C1CCCO1 (centres undefined)	Wee1 stabilizer 11 (no result: Pf gametocyte) | Wee1 stab conf inactive
CCCC1Cc2nc(Cl)c(C#N)cc2CO1 (centres undefined)	none (no result: Hsp70 activator)
O=C(Nc1nc2c(s1)CCCC2)c1ccc2ncsc2c1	Wee1 stabilizer 20 (no result: Pf gametocyte) | Wee1 stab conf inactive
COc1ccc(CCC(=O)N(C)CC(=O)Nc2cc(C)ccc2C)cc1	Wee1 stabilizer 17 | Wee1 stab conf inactive
O=C(CSc1nnc(-c2ccncc2)o1)NC1CCCCC1	none
CCOC(=O)c1c2n(c3ccc(O)cc13)CCC2	Wee1 stabilizer 11 (no result: Mdm2 ligase inh, Pf gametocyte) | Wee1 stab conf inactive
O=[N+]([O-])c1ccccc1/C=N/n1c(C(F)(F)F)n[nH]c1=S	Wee1 stabilizer 12 | Wee1 stab conf inactive
CN(CCOc1ccccc1)C(=O)c1cc([N+](=O)[O-])cc([N+](=O)[O-])c1	Wee1 stabilizer 17 | Wee1 stab conf inactive
O=C(N/N=C/c1ccc(F)cc1)c1ccccc1	Wee1 stabilizer 12 | Wee1 stab conf inactive
O=C(Nc1ccccc1)C1=C[C@H](c2ccc(Br)cc2)C[C@H](OCc2ccc(CO)cc2)O1	Wee1 stabilizer 11 (no result: Mdm2 ligase inh, Pf gametocyte) | Wee1 stab conf inactive
CCOC(=O)c1c(C)[nH]c(C(=O)N/N=C\c2ccccc2O)c1C	Wee1 stabilizer 12 | Wee1 stab conf inactive
CCCCn1c(N)c(N(CC)C(=O)c2cc(OC)cc(OC)c2)c(=O)[nH]c1=O	Wee1 stabilizer 11 | Wee1 stab conf inactive
CCN(/C=N/c1sc2c(c1C#N)CCCCC2)CC	Wee1 stabilizer 13 | Wee1 stab conf inactive
CC(=O)c1c(C)[nH]c(C(=O)NCc2cccs2)c1C	none (no result: Pf gametocyte)
CCN(CC)c1ccc(/C=N/NC(=O)c2ccoc2C)cc1	Wee1 stabilizer 16 (no result: Hsp70 activator) | Wee1 stab conf inactive
COc1ccccc1-c1nnc(Nc2nc3c(OC)cccc3s2)o1	Mdm2 ligase inh 39, Wee1 stabilizer 15 (no result: Pf gametocyte) | Wee1 stab conf inactive
COCCCNc1nc(CC(C)C)nc2c1nnn2Cc1ccccc1	none (no result: Mdm2 ligase inh, Hsp70 activator, Wee1 stabilizer)
CCCCn1c(-c2cccs2)nc2nc3ccccc3nc21	Wee1 stabilizer 13 | Wee1 stab conf inactive
CC(C1CC1)N(Cc1ccccc1)C(=O)NC(=O)c1ccc(F)cc1 (centres undefined)	Wee1 stabilizer 34 | Wee1 stab conf inactive
Cc1nn(-c2ccccc2)c(C)c1-c1cc(C(=O)N/N=C/c2cccnc2)[nH]n1	Wee1 stabilizer 19 | Wee1 stab conf inactive
CCCNC(=O)c1onc(CSc2ccc(Cl)cc2)c1C(=O)NC(C)C	none (no result: Mdm2 ligase inh, Hsp70 activator, Wee1 stabilizer)
O=S(=O)(c1ccc(Oc2ncnc3scc(-c4ccccc4)c23)cc1)N1CCOCC1	Wee1 stabilizer 19 | Wee1 stab conf inactive
O=C(O)/C=C/c1cnn(-c2ccccc2)c1	Wee1 stabilizer 15 | Wee1 stab conf inactive
CN(Cc1c(F)cccc1Cl)c1ccc(S(=O)(=O)N2CCOCC2)cn1	Wee1 stabilizer 12 | Wee1 stab conf inactive
Cn1cccc1/C=N/NC(=O)c1ccn[nH]1	none (no result: Mdm2 ligase inh)
CC(C)CC(=O)Nc1ccc2c3c(cccc13)CC2	none (no result: Pf gametocyte)
Cc1c(NC(=O)C(C)OC(=O)c2ccc(Cl)nc2)c(=O)n(-c2ccccc2)n1C (centres undefined)	none
CN(c1ccc(F)cc1)S(=O)(=O)c1ccc2[nH]cc(C(=O)O)c(=O)c2c1	none
COCCN(Cc1cc2cc(C)ccc2nc1Cl)C(=O)Nc1ccccc1OC	none (no result: Pf gametocyte)
CCOc1ccc(N(C(C)C(=O)Nc2ccc(OC)cc2)S(C)(=O)=O)cc1 (centres undefined)	none (no result: Pf gametocyte)
CC(=O)c1c(C)[nH]c(C(=O)NCc2ccco2)c1C	Wee1 stabilizer 12 | Wee1 stab conf inactive
COCc1cc(/C=N\NC(=O)Cc2ccc(OC)cc2)ccc1OC	none
O=C(CCSCc1ccccc1F)NCc1cccs1	Wee1 stabilizer 11 | Wee1 stab conf inactive
O=C(Cc1ccc(F)cc1)NCC1CCCO1 (centres undefined)	none (no result: Pf gametocyte)
CCOc1ccc(C(=O)NCC(=O)OCc2cc([N+](=O)[O-])cc3c2OCOC3)cc1OCC	none (no result: Pf gametocyte)
C=CCNC(=O)/C(C#N)=C/c1ccccc1Cl	none
Cc1ccc(C(=O)O)cc1NC(=S)NC(=O)c1ccc(-c2ccc(Cl)cc2)o1	Wee1 stabilizer 12 (no result: Hsp70 activator) | Wee1 stab conf inactive
NC(=O)NS(=O)(=O)Oc1ccccc1	none (no result: Mdm2 ligase inh, Hsp70 activator, Wee1 stabilizer)
CCC(=O)Oc1ccc(C(=O)Nc2ccc([N+](=O)[O-])cc2)cc1	Wee1 stabilizer 12 | Wee1 stab conf inactive
COc1ccccc1/C=N/NC(=O)c1[nH]c(C)c(C(=O)N/N=C/c2ccccc2OC)c1C	none
Cc1c(Br)c([N+](=O)[O-])nn1CC(=O)Nc1ccc(Cc2ccncc2)cc1	none
Cc1cc(C)nc(NS(=O)(=O)c2ccc(N/C=C/C(=O)c3ccc(Cl)cc3)cc2)n1	Wee1 stabilizer 14 | Wee1 stab conf inactive
COc1ccccc1-n1cnnc1SCC(=O)Nc1nc(C)c(Cl)cc1Cl	Wee1 stabilizer 13 (no result: Pf gametocyte) | Wee1 stab conf inactive
COc1ccc(CN2C[C@H](Cc3ccccc3)[C@@H](CC(=O)Nc3ccccc3)C2=O)cc1	none (no result: Mdm2 ligase inh, Hsp70 activator, Wee1 stabilizer)
CCn1c(=O)c2ccccc2n(Cc2ccccc2C)c1=O	none (no result: Mdm2 ligase inh, Hsp70 activator, Wee1 stabilizer)
Cc1nc2ccc(NC(=O)c3nn(CC(C)C)c(=O)c4ccccc34)cc2s1	none (no result: Mdm2 ligase inh)
Cc1ccc2nc3n(c(=O)c2c1)-c1ccccc1C(=O)NC3Cc1ccccc1 (centres undefined)	none (no result: Mdm2 ligase inh, Hsp70 activator, Wee1 stabilizer)
O=C(CO/N=C1\CCCc2nonc21)Nc1ccc(Br)cc1	Wee1 stabilizer 12 (no result: Mdm2 ligase inh) | Wee1 stab conf inactive
Cc1ccc(C)c(S(=O)(=O)Nc2nc(C)c(C(=O)Nc3ccccc3)s2)c1	Wee1 stabilizer 14 | Wee1 stab conf inactive
COc1cc(N=c2oc3c(C)ncc(CO)c3cc2C(N)=O)cc(OC)c1OC	none
N#C/C(=C\c1ccc(OC(F)F)cc1)C(=O)N1CCCCC1	Wee1 stabilizer 15 (no result: Mdm2 ligase inh, Hsp70 activator) | Wee1 stab conf inactive
CCOC(=O)c1ccc(Oc2nc(OC)nc(N(C)C)n2)cc1	none
Cc1ccc2c(c1)N(C(C)C(=O)NCCc1ccccc1)C(=O)CO2 (centres undefined)	Wee1 stabilizer 12 | Wee1 stab conf inactive
CCCCOc1ccc(CNC(=O)NS(=O)(=O)c2ccc(OCC)cc2)cc1	Wee1 stabilizer 13 (no result: Pf gametocyte) | Wee1 stab conf inactive
CC(=O)Nc1ccc(S(=O)(=O)Nc2nc3cc4c(cc3nc2Cl)OCCO4)cc1	Wee1 stabilizer 11 (no result: Hsp70 activator) | Wee1 stab conf inactive
CC(C)C1OC2(C)OC(=N)C1(C#N)C(C#N)(C#N)C2c1ccccc1 (centres undefined)	Wee1 stabilizer 17 | Wee1 stab conf inactive
COC(=O)c1ccc(COc2ccccc2/C=C(\C#N)C(=O)Nc2ccccc2C)cc1	Wee1 stabilizer 20 | Wee1 stab conf inactive
Cc1ccccc1NC(=O)NC(N)=O	Wee1 stabilizer 14 | Wee1 stab conf inactive
CCOc1ccc(OCC)c(NC(=O)CN(C)S(=O)(=O)c2cnc[nH]2)c1	none (no result: Pf gametocyte)
O=C(Cn1cnc2c(nnn2-c2ccccc2)c1=O)NCc1ccc(F)cc1	none (no result: Pf gametocyte)
COc1ccc(OC)c2sc(N3CCN(c4ccccc4)CC3)nc12	Wee1 stabilizer 22 (no result: Mdm2 ligase inh, Pf gametocyte) | Wee1 stab conf inactive
